Experiment [1] concerns the target T1, Inosine-5'-monophosphate dehydrogenase 2 (Homo sapiens, UniProt P12268). Description: Inhibitory activity against human Inosine-5'-monophosphate dehydrogenase 2 (IMPDH type II); NA is not active. In short, it runs like this:
(§1)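 Human IMPDH isoforms type I and type II assayed separately. Substrate, cofactor and inhibitor were premixed, and the reaction was started by adding enzyme. Values are reported as Ki.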

For experiment [2], the system named is K562. Description: Compound effect on differentiation of K562 cells, % of benzidine positive cells at 15 uM. The format is functional, Homo sapiens.
In experiment [3] the test system is K562. Description: Compound effect on differentiation of K562 cells, % of benzidine positive cells at 1.0 uM. The format is functional, Homo sapiens.
For experiment [4], the target named is T2, Inosine-5'-monophosphate dehydrogenase 1 (Homo sapiens, UniProt P20839). Put plainly: Inhibitory activity against human Inosine-5'-monophosphate dehydrogenase 1 (IMPDH type I); NA is not active. In short, it runs like this: as §1
Target sequence in this assay (P20839 2-514 limits assumed): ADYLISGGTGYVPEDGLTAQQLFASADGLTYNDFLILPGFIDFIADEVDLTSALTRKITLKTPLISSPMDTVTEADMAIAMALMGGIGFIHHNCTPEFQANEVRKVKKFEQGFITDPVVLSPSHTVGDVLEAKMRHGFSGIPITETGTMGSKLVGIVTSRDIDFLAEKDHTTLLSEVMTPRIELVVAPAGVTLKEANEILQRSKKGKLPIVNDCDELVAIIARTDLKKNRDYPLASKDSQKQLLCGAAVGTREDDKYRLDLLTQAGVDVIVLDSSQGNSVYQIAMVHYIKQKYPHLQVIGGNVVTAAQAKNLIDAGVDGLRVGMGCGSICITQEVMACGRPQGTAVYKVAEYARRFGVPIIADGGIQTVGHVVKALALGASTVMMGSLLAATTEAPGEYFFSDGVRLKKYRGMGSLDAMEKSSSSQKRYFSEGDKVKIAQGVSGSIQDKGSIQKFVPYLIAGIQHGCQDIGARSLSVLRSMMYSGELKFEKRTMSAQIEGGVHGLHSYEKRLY
Experiment [5] relates to K562. Put plainly: Concentration of the Antiproliferative compound required for the 50% inhibition of Growth against K562 cells. The format is functional, cell-based. Conditions: Homo sapiens.
Experiment [6] has as its target T2, Inosine-5'-monophosphate dehydrogenase 1. Put plainly: Inhibitory activity against human Inosine-5'-monophosphate dehydrogenase 1 (IMPDH type I). In short, it runs like this:
as §1
Target sequence in this assay (P20839 whole entry): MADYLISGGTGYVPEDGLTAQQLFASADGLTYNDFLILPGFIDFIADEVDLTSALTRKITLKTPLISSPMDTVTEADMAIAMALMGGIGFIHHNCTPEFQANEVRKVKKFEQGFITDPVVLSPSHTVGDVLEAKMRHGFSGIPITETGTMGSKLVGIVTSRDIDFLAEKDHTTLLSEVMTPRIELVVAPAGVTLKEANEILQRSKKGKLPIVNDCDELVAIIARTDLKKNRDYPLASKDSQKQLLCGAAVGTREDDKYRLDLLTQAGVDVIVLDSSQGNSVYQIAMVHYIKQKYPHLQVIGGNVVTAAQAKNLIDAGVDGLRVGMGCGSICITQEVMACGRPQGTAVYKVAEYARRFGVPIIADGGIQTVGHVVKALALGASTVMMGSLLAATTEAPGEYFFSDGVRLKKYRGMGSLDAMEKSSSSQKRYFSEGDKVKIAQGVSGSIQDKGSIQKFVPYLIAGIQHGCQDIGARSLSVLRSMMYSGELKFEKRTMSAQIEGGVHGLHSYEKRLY

Experiment [7] relates to K562. Put plainly: Compound effect on differentiation of K562 cells, % of benzidine positive cells at 10 uM. It counts as functional, Homo sapiens.
Experiment [8] concerns the target T1, Inosine-5'-monophosphate dehydrogenase 2. Description: Inhibitory activity against human Inosine-5'-monophosphate dehydrogenase 2 (IMPDH type II).
The subject of experiment [9] is K562. Put plainly: Compound effect on differentiation of K562 cells, % of benzidine positive cells at 100 uM. The format is functional, Homo sapiens.
Experiment [10] relates to K562. Description: Antiproliferative activity against K562 cells. It counts as functional, cell-based, Homo sapiens.
Experiment [11] has as its system K562. Put plainly: Compound effect on differentiation of K562 cells, % of benzidine positive cells at 14.3 uM. It counts as functional, Homo sapiens.
Experiment [12] has as its target T2, Inosine-5'-monophosphate dehydrogenase 1. Description: Inhibitory activity against human Inosine-5'-monophosphate dehydrogenase 1 (IMPDH type I);NA is not active. In short, it runs like this: as §1
Target sequence in this assay (P20839 2-514 limits assumed): as the sequence (P20839 2-514 limits assumed) above
For experiment [13], the target named is T1, Inosine-5'-monophosphate dehydrogenase 2. Description: Inhibitory activity against human Inosine-5'-monophosphate dehydrogenase 2 (IMPDH type II);NA is not active. In short, it runs like this:
as §1

Experiment [14] relates to K562. Put plainly: Compound effect on differentiation of K562 cells, % of benzidine positive cells at 20 uM. The format is functional, Homo sapiens.
In experiment [15] the test system is K562. Description: Compound effect on differentiation of K562 cells, % of benzidine positive cells at 14 uM. It counts as functional, Homo sapiens.
Experiment [16] deals with K562. Description: Compound effect on differentiation of K562 cells, % of benzidine positive cells at 1.5 uM. The format is functional, Homo sapiens.
Experiment [17] concerns K562. Put plainly: Compound effect on differentiation of K562 cells, % of benzidine positive cells at 1.6 uM. The format is functional, Homo sapiens.

One may read the IC50 as the concentration that inhibits the measured activity by half. One may read the Ki as the dissociation constant of the complex between target and ligand, obtained from inhibition or displacement. Read a high Ki as lower affinity.

SMILES strings stand for the structures. Activity calls are given as the source filed them. The calls are words filed in the database; no cut-off is given here.

`NC(=O)c1csc([C@@H]2O[C@H](CO)[C@@H](O)[C@H]2O)n1` [TIAZOFURIN]: the NA result in [1] and in [4] was “inactive” in each case. Besides, the Effect in the experiment on K562 [2] amounted to 80%; with K562 [3], 5.3%.
In the case of `COc1c(C)c2c(c(O)c1C/C=C(/C)CCCOP(=O)(O)CP(=O)(O)OC[C@@H]1OC(n3cnc4c(N)ncnc43)[C@@H](O)[C@H]1O)C(=O)OC2` (stereo partly specified), in the experiment on K562 [5], the IC50 is 1.5 µM. Moreover, the Ki in experiment [6] worked out at 0.33 µM; in experiment [8], 0.29 µM. Also, the Effect in the experiment with K562 [7] is 90%; in the experiment on K562 [3] it was 9%.
Take `COc1c(C)c2c(c(O)c1CCOP(=O)(O)CP(=O)(O)OCCc1c(O)c3c(c(C)c1OC)COC3=O)C(=O)OC2`: in the experiment on K562 [5], the IC50 worked out at 2090 µM. Also, the figures for the Ki in [6] and in experiment [8] were 2.3 µM and 0.47 µM, respectively. The Effect with K562 [9] worked out at 4.4%; in the experiment on K562 [3], 0.4%.
Regarding `COc1c(C)c2c(c(O)c1C/C=C(\C)CCC(=O)O)C(=O)OC2` [MYCOPHENOLIC ACID], affinity in [6] was put at a Ki of 0.04 µM. For the same molecule, in the experiment with K562 [10], the IC50 is 0.3 µM.
Consider `NC(=O)c1csc([C@@H]2O[C@H](COP(=O)(O)CP(=O)(O)OC[C@@H]3O[C@H](n4cnc5c(N)ncnc54)[C@@H](O)[C@H]3O)[C@@H](O)[C@H]2O)n1`, for which the Effect with K562 [11] worked out at 35%; with K562 [3], 2.4%. Besides, the Ki in [6] and in experiment [8] was 0.11 µM in each case.
`NC(=O)c1cccc([C@@H]2O[C@H](CO)[C@@H](O)[C@H]2O)c1` returned an IC50 in the experiment with K562 [5] of 1.5 µM. The NA entry in experiment [12] and in experiment [13] was “inactive” in each case.
In turn, `COc1c(C)c2c(c(O)c1CCOP(=O)(O)CP(=O)(O)O)C(=O)OC2` displayed an IC50 in the experiment with K562 [5] of 43.2 µM. In addition, the Ki in experiment [6] was determined as 0.89 µM; in experiment [8] it was 0.4 µM. Besides, the Effect came out at 3.3% in the experiment with K562 [3] and 67% with K562 [14].
In the case of `NC(=O)c1csc([C@@H]2O[C@H](COP(=O)(O)C(F)(F)P(=O)(O)OC[C@@H]3O[C@H](n4cnc5c(N)ncnc54)[C@@H](O)[C@H]3O)[C@@H](O)[C@H]2O)n1`, the Effect is 48% with K562 [15] and 3.4% in the experiment with K562 [3]. In addition, the Ki in [6] and in [8] was 0.3 µM in each case.
Regarding `COc1c(C)c2c(c(O)c1C/C=C(\C)COP(=O)(O)CP(=O)(O)OC[C@@H]1O[C@H](n3cnc4c(N)ncnc43)[C@@H](O)[C@H]1O)C(=O)OC2`, the IC50 in the experiment on K562 [5] was 0.1 µM. Further, the Ki in experiment [6] was 0.52 µM; in experiment [8] it was 0.38 µM. The Effect in the experiment on K562 [3] turned out to be 63.3%; in the experiment with K562 [16] it was 95%.
With `NC(=O)c1cccc(C2OC(COP(=O)(O)CP(=O)(O)OC[C@@H]3OC(n4cnc5c(N)ncnc54)[C@@H](O)[C@H]3O)[C@@H](O)[C@H]2O)c1` (stereo partly specified), in the experiment with K562 [5], the midpoint of inhibition, the IC50, lay at 60 µM. Moreover, the Ki in experiment [6] was found to be 0.66 µM; in [8] it was 0.95 µM. Also, the Effect was 9.5% in the experiment with K562 [2] and 0.6% in the experiment with K562 [3].
Regarding `COc1c(C)c2c(c(O)c1CCOP(=O)(O)CP(=O)(O)OC[C@H]1O[C@@H](n3cnc4c(N)ncnc43)[C@H](O)[C@@H]1O)C(=O)OC2`, the Effect with K562 [17] worked out at 65.4%; in the experiment on K562 [3], 40.9%.
`NC(=O)c1csc([C@H]2O[C@@H](COP(=O)(O)OP(=O)(O)OC[C@H]3O[C@@H](n4cnc5c(N)ncnc54)[C@H](O)[C@@H]3O)[C@H](O)[C@@H]2O)n1`: the results for the Effect in the experiment on K562 [15] and with K562 [3] were 35% and 2.5%, respectively.
